Results as given in PubChem BioAssay.
The source made the active and inactive calls.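 The calls were made as follows, unless noted: active = viability loss from added drug above about 55%, and viability with drug at most 40%, in both replicates (limit read from the data, passing the limit was not always enough); inconclusive = both conditions met in only one replicate; inactive = neither replicate meets both conditions.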

What was measured:
[1] = reducers of endogenous Her2 protein level, primary screen, SKBR3 breast tumor cells, AlphaScreen, ATP viability (AID 461;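 active = Her2 level under about 52% in both replicate screens, with viability over 70% of control, limit read from the data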;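 as to Her2 level: lower value means less Her2 protein in the cells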;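 as to viability: percent of carrier control wells set as 100% viability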); conditions: 18-24 h, measured here: SKBR3 viability, ATP luminescence, at 10 µM
[2] = molecular target: Receptor tyrosine-protein kinase erbB-2 (Homo sapiens) (UniProt P04626); experiment: as above; conditions: 18-24 h, at 10 µM, stronger effect = lower value
Receptor tyrosine-protein kinase erbB-2 (Homo sapiens), sequence (P04626 whole entry, looked up): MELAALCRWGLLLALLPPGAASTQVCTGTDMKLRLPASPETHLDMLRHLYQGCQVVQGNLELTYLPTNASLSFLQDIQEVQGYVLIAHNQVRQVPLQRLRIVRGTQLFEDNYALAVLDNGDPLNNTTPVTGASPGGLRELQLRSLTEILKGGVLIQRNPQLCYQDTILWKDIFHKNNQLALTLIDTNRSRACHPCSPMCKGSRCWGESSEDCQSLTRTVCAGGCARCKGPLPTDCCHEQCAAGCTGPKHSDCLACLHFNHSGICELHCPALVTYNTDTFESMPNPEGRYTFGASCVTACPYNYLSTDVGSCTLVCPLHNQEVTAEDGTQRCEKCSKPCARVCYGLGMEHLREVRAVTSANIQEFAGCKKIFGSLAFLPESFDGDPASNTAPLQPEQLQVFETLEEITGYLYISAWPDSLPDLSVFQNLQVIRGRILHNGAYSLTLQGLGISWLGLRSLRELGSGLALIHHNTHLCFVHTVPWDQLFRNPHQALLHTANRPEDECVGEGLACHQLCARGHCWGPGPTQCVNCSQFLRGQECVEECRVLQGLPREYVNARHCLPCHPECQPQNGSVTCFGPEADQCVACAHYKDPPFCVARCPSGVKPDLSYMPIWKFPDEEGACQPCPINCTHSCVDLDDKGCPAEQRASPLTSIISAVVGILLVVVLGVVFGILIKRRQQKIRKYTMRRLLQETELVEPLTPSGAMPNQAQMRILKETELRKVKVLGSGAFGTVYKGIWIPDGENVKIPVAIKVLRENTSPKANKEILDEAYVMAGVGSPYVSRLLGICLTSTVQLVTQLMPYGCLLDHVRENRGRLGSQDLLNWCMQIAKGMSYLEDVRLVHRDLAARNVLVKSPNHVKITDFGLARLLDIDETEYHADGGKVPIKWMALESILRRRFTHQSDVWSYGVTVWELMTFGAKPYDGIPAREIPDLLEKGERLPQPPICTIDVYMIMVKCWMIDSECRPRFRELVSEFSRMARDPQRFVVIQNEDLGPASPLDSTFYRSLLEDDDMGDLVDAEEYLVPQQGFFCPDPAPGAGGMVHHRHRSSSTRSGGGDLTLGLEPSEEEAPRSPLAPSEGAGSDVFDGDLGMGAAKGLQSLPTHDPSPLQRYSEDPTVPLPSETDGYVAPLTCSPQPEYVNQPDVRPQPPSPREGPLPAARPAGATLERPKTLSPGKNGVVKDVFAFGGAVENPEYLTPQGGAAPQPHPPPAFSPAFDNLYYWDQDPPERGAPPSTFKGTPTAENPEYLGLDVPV

[3] = SK-BR-3 cell growth inhibitors, pilot screen, 24 h, human (AID 572;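 active = viability at or below 10% of carrier control in both of two separate runs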;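 also: compound exposure lasted between 18 and 24 h rather than exactly 24 h; 100% = carrier-treated control wells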); conditions: SK-BR-3 viability, CellTiter-Glo luminescence, at 10 µM, stronger effect = lower value
[4] = HUVEC growth inhibition – cell-based, human, primary screen (AID 575;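 active = viability at or below 30% in both replicate assays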;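 also: 100% = median of untreated cell wells with 0.1% DMSO on each plate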); conditions: HUVEC proliferation, CellTiter-Glo luminescence, 72 h; at 10 µM; stronger effect = lower value
Procedure, shortened: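 Test system: primary human umbilical vein endothelial cells; medium: endothelial basal medium with 2% FBS plus growth supplements; dosing: 10 µM compound only; times: 72 h treatment at 37 °C; signal: CTG luminescence; read-out: % viability relative to median vehicle-well signal on each plate; control set: vehicle and MePR control wells; plate: 384-well, collagen-coated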

[5] = growth inhibitors of H69AR lung tumor, primary screen, human, duplicate replicates (AID 580;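 active = viability at or under a set limit in both replicates, limit being median viability minus 3 SD, cut at about 48% in these data, passing the limit was not always enough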;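 also: 100% = mean luminescence of untreated wells and 0% = no signal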); conditions: H69AR lung tumor cells viability, ATP luminescence, 72 h; at 10 µM; stronger effect = lower value
[6] = reversal of MRP1-mediated doxorubicin resistance, pilot screen, H69AR cells, doxorubicin co-treatment (AID 601); conditions: CellTiter-Glo, 72 h, at 10 µM; for differential viability (reversal): stronger effect = higher value
[7] = 384-well plate pilot, post-Golgi transport modulator project, inhibition of yeast transport mutant growth (AID 636; in the data active = inhibition above about 31%); conditions: absorbance 615 nm, about 18 h, stronger effect = higher value
[8] = growth suppression of yeast trafficking mutant, preliminary HTS, modulators of trafficking downstream of Golgi apparatus project, 1536-format plate, OD 615 nm (AID 637; in the data active = inhibition above about 30%); conditions: yeast transport mutant growth, absorbance 615 nm, 18 h; stronger effect = higher value
[9] = H69AR cells + 2 uM doxorubicin, measured here: viability with 2 uM doxorubicin, stronger effect = lower value
[10] = H69AR cells, compound alone cytotoxicity

Row | Structure (SMILES) | viability [1] [%] | Her2 level [2] | viability [3] | viability [4] | viability [5] | differential viability (reversal) ([6]; H69AR cells + 2 uM doxorubicin) | viability [6, 9] [%] | viability [6, 10] [%] | inhibition [7] | inhibition [8]
1 | CCOC(=O)C1CCCN(Cc2nc(N)nc(Nc3ccccc3)n2)C1 (stereo not given) | 100 | 87% (inactive) | 100% (inactive) | 92.8% (inactive) | 91.1% (inactive) | 5.62% (inactive) | 85.5 | 91.1 | 1.05% (inactive) | 0.32% (inactive)
2 | Cc1cc(NC(=O)C23CCC(C)(C(=O)O2)C3(C)C)no1 (stereo not given) | 108 | 93% (inactive) | 108% (inactive) | 96.7% (inactive) | 97.5% (inactive) | 8.27% (inactive) | 89.2 | 97.5 | -0.78% (inactive) | 0.63% (inactive)
3 | COc1ccc(CCNc2oc(-c3ccco3)nc2C#N)cc1 | 95 | 81.5% (inactive) | 95% (inactive) | 96.7% (inactive) | 94.6% (inactive) | -3.7% (inactive) | 98.3 | 94.6 | -3.07% (inactive) | 3.93% (inactive)
4 | COc1ccc(N(CC(=O)N2CCCCC2)S(=O)(=O)c2ccccc2)c(OC)c1 | 91 | 94.5% (inactive) | 91% (inactive) | 91.9% (inactive) | 86.5% (inactive) | -2.6% (inactive) | 89.1 | 86.5 | -1.03% (inactive) | -3.83% (inactive)
5 | CCOC(=O)c1cc(-c2nnc(-c3ccc(Oc4ccccc4)cc3)o2)c(C)nc1C | 85 | 88% (inactive) | 85% (inactive) | 80.5% (inactive) | 102% (inactive) | 16.7% (inactive) | 85.7 | 102 | -1.6% (inactive) | -0.16% (inactive)
6 | O=C(COC(=O)Cc1cccc(C(F)(F)F)c1)NCC1CCCO1 (stereo not given) | 94 | 98.5% (inactive) | 94% (inactive) | 96.5% (inactive) | 96.4% (inactive) | 22.8% (inactive) | 73.5 | 96.4 | -5.13% (inactive) | -4.36% (inactive)
7 | CC(C)OC(=O)CSc1nnnn1-c1ccc2c(c1)OCCO2 | 99.5 | 84.5% (inactive) | 99.5% (inactive) | 99% (inactive) | 88.6% (inactive) | 6.42% (inactive) | 82.2 | 88.6 | -7.03% (inactive) | -2.33% (inactive)
8 | CC1Cc2ccccc2N1C(=O)c1cccnc1 (stereo not given) | 121 | 91.5% (inactive) | 121% (inactive) | 92.8% (inactive) | 98.1% (inactive) | 2.02% (inactive) | 96 | 98.1 | -2.21% (inactive) | -0.16% (inactive)
9 | CCCCCn1c2nc3ccccc3nc2c2c(=O)n(CC(C)C)cnc21 | 116 | 103% (inactive) | 116% (inactive) | 103% (inactive) | 87.3% (inactive) | -3.98% (inactive) | 91.3 | 87.3 | -0.79% (inactive) | 3.55% (inactive)
10 | COCCNC(=O)c1ccc(CS(=O)(=O)c2ccc(OC)cc2)o1 | 97 | 121% (inactive) | 97% (inactive) | 87% (inactive) | 109% (inactive) | 15.8% (inactive) | 93.5 | 109 | -1.03% (inactive) | 2.67% (inactive)
11 | Clc1cccc(-c2nn3c(Cn4cnc5ccccc54)nnc3s2)c1 | 94.5 | 82.5% (inactive) | 94.5% (inactive) | 76.9% (inactive) | 94.9% (inactive) | -1.69% (inactive) | 96.6 | 94.9 | 0.92% (inactive) | 5.9% (inactive)
12 | COCCn1c(CN(Cc2ccccc2)Cc2ccccc2)nc2c1c(=O)n(C)c(=O)n2C | 81 | 96% (inactive) | 81% (inactive) | 81.2% (inactive) | 81.2% (inactive) | -11.8% (inactive) | 93 | 81.2 | -1.87% (inactive) | 1.5% (inactive)
13 | CN(C)/C=C1\N=C(c2ccc(Cl)cc2Cl)OC1=O | 102 | 108% (inactive) | 102% (inactive) | 92.7% (inactive) | 95.9% (inactive) | 19.6% (inactive) | 76.3 | 95.9 | -3.29% (inactive) | -3.97% (inactive)
14 | COc1cc(C(N)=O)ccc1OCc1ccccc1 | 86 | 83.5% (inactive) | 86% (inactive) | 91.6% (inactive) | 98.7% (inactive) | 8% (inactive) | 90.8 | 98.7 | -1.45% (inactive) | -7.14% (inactive)
15 | Cc1cccc2cc(C#N)c(NCCNC(=O)NC3CCCCC3)nc12 | 97.5 | 84.5% (inactive) | 97.5% (inactive) | 48.3% (inactive) | 75.1% (inactive) | -7.59% (inactive) | 82.7 | 75.1 | -2.37% (inactive) | -3.45% (inactive)
16 | CCn1cc(C(=O)OCc2ccc(F)cc2)c(=O)c2ccc(C)nc21 | 104 | 82% (inactive) | 104% (inactive) | 89.3% (inactive) | 79.3% (inactive) | 1.26% (inactive) | 78.1 | 79.3 | -2.27% (inactive) | 0.16% (inactive)
17 | CC(C)(C)NC(=O)COC(=O)c1snc(C(=O)NC2CCCCC2)c1N | 86 | 75% (inactive) | 86% (inactive) | 51.9% (inactive) | 101% (inactive) | 12.7% (inactive) | 88.1 | 101 | -0.95% (inactive) | 1.59% (inactive)
18 | O=C(NCC1CCCO1)c1ccc(N2CCCCC2)nc1 (stereo not given) | 91.5 | 109% (inactive) | 91.5% (inactive) | 113% (inactive) | 90.1% (inactive) | 4.52% (inactive) | 85.6 | 90.1 | 0.26% (inactive) | -2.83% (inactive)
19 | CCOc1ccc2c(O)csc2c1 | 90.5 | 116% (inactive) | 90.5% (inactive) | 96.2% (inactive) | 95.9% (inactive) | 2.28% (inactive) | 93.7 | 95.9 | 0.13% (inactive) | 2.17% (inactive)
20 | CC(C)(C)c1ccc2c(c1)OCC(C(=O)O)O2 (stereo not given) | 99.5 | 106% (inactive) | 99.5% (inactive) | 99.3% (inactive) | 106% (inactive) | 9.5% (inactive) | 96.3 | 106 | 0.55% (inactive) | -3.65% (inactive)
21 | CC(C)=CCSc1nnc(CCNC(=O)OC(C)(C)C)o1 | 96 | 85.5% (inactive) | 96% (inactive) | 87.2% (inactive) | 96.6% (inactive) | 17.2% (inactive) | 79.3 | 96.6 | -4.8% (inactive) | 16.6% (inactive)
22 | Cc1cc(NC(=O)CSc2nnc(C3CC3)n2C)no1 | 91 | 80% (inactive) | 91% (inactive) | 92.4% (inactive) | 100% (inactive) | 0.235% (inactive) | 100 | 100 | -0.53% (inactive) | -2.91% (inactive)
23 | Cc1nn(-c2ccccc2)c2c1C(=O)NC(=O)C(C)(C)C2 | 96.5 | 88.5% (inactive) | 96.5% (inactive) | 105% (inactive) | 97.3% (inactive) | 16.2% (inactive) | 81.1 | 97.3 | -4.08% (inactive) | -1.27% (inactive)
24 | CCOC(=O)N1CCN(C(=O)CN(C)S(=O)(=O)c2ccc(OC)c(OC)c2)CC1 | 100 | 94.5% (inactive) | 100% (inactive) | 104% (inactive) | 91.5% (inactive) | 3.21% (inactive) | 88.3 | 91.5 | -6.84% (inactive) | 1.97% (inactive)
25 | O=C(c1cccc(C(=O)N2CCN(c3ccc(F)cc3)CC2)c1)N1CCN(c2ccc(F)cc2)CC1 | 110 | 102% (inactive) | 110% (inactive) | 74% (inactive) | 73.4% (inactive) | 24% (inactive) | 49.4 | 73.4 | 3.51% (inactive) | 2.95% (inactive)
26 | CC(=O)NC1CC2CCCC(C1)N2CC(=O)Nc1ccccc1 (stereo not given) | 95.5 | 97% (inactive) | 95.5% (inactive) | 88.9% (inactive) | 96.7% (inactive) | 11.4% (inactive) | 85.2 | 96.7 | 0.13% (inactive) | -6.98% (inactive)
27 | O=C(NCc1cccs1)C1CC(c2ccccc2O)=NO1 (stereo not given) | 74 | 78.5% (inactive) | 74% (inactive) | 63.4% (inactive) | 104% (inactive) | 16.5% (inactive) | 87.3 | 104 | -3.73% (inactive) | -0.33% (inactive)
28 | CCCCOc1ccccc1NC(=O)c1ccco1 | 87 | 93% (inactive) | 87% (inactive) | 76.6% (inactive) | 62.9% (inactive) | -14.4% (inactive) | 77.3 | 62.9 | -0.93% (inactive) | -0.16% (inactive)
29 | Cc1ccc(S(=O)(=O)Cn2nnnc2CN(Cc2ccco2)Cc2cccs2)cc1 | 91.5 | 97.5% (inactive) | 91.5% (inactive) | 104% (inactive) | 80.6% (inactive) | 4.66% (inactive) | 75.9 | 80.6 | -5.87% (inactive) | -7.87% (inactive)
